{"source": "ChEMBL document CHEMBL4330104", "about": "“Synthesis, biological evaluations and computational studies of N-(3-(-2-(7-Chloroquinolin-2-yl)vinyl) benzylidene)anilines as fungal biofilm inhibitors” (Bioorg Med Chem Lett, 2019)", "key": {"Candida albicans [1]": {"system": "Candida albicans", "assay": "Antibiofilm activity against Candida albicans NCIM 3471 after 24 hrs by MTT assay", "assay_type": "functional, organism-based", "settings": "NCIM 3471, 24 h", "method_in_brief": "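Biofilms formed from C. albicans at 10^5 cells/well in RPMI, exposed to 0–100 µM compound (fluconazole reference) for 24 h at 30 °C. Wells washed with phosphate buffer, then MTT (1 µg/µL) added for 3 h in the dark. Formazan dissolved in DMSO, absorbance read at 575 nm. IC50 for 50% biofilm inhibition taken from the inhibition curve.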"}, "Staphylococcus aureus": {"system": "Staphylococcus aureus", "assay": "Antibacterial activity against Staphylococcus aureus NCIM 2901 after 24 hrs by two-fold serial dilution method", "assay_type": "functional", "settings": "NCIM 2901, 24 h", "method_in_brief": "(§1)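 Bacterial inocula taken from 24 h nutrient agar cultures at 37±1 °C, brought to […] with sterile saline, grown in nutrient broth. Compounds tested as two-fold serial dilutions at 400, 200, 100, 50, 25, 12.5, 6.25 and 3.13 µg/mL, with ciprofloxacin as reference. Incubation at 37±1 °C; MIC read after 24 h.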"}, "Bacillus subtilis": {"system": "Bacillus subtilis", "assay": "Antibacterial activity against Bacillus subtilis NCIM 2063 after 24 hrs by two-fold serial dilution method", "assay_type": "functional", "settings": "NCIM 2063, 24 h", "method_in_brief": "as §1"}, "Escherichia coli": {"system": "Escherichia coli", "assay": "Antibacterial activity against Escherichia coli NCIM 2256 after 24 hrs by two-fold serial dilution method", "assay_type": "functional", "settings": "NCIM 2256, 24 h", "method_in_brief": "as §1"}, "Candida albicans [2]": {"system": "Candida albicans", "assay": "Antifungal activity against Candida albicans NCIM 3471 after 48 to 72 hrs by SDA agar dilution method", "assay_type": "functional", "method_in_brief": "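CLSI agar method. Compounds dissolved in DMSO. C. albicans subcultured on Sabouraud dextrose agar at 25 °C for 72 h, suspended in sterile water at 10^5 cells/mL, and inoculated onto test, drug-free and DMSO control plates. Plates incubated at 25 °C. MIC taken as the lowest concentration that prevents macroscopically visible colonies, read at 48 h and 72 h.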"}, "Pseudomonas aeruginosa": {"system": "Pseudomonas aeruginosa", "assay": "Antibacterial activity against Pseudomonas aeruginosa NCIM 2036 after 24 hrs by two-fold serial dilution method", "assay_type": "functional", "settings": "NCIM 2036, 24 h", "method_in_brief": "as §1"}}}
{"compound": "O=[N+]([O-])c1cccc(/N=C/c2cccc(/C=C/c3ccc4ccc(Cl)cc4n3)c2)c1", "values": [{"measurement": "IC50", "setting": "Candida albicans [1]", "value": 83.6, "unit": "µM"}, {"measurement": "MIC", "setting": "Staphylococcus aureus", "value": 104, "unit": "µg/mL"}, {"measurement": "MIC", "setting": "Bacillus subtilis", "value": 17.4, "unit": "µg/mL"}, {"measurement": "MIC", "setting": "Escherichia coli", "value": 185, "unit": "µg/mL"}, {"measurement": "MIC", "setting": "Candida albicans [2]", "value": 106, "unit": "µg/mL"}, {"measurement": "MIC", "setting": "Pseudomonas aeruginosa", "value": 190, "unit": "µg/mL"}]}
{"compound": "COc1ccc(/N=C/c2cccc(/C=C/c3ccc4ccc(Cl)cc4n3)c2)cc1", "values": [{"measurement": "IC50", "setting": "Candida albicans [1]", "value": 97.5, "unit": "µM"}, {"measurement": "MIC", "setting": "Staphylococcus aureus", "value": 94.8, "unit": "µg/mL"}, {"measurement": "MIC", "setting": "Bacillus subtilis", "value": 17.6, "unit": "µg/mL"}, {"measurement": "MIC", "setting": "Escherichia coli", "value": 120, "unit": "µg/mL"}, {"measurement": "MIC", "setting": "Candida albicans [2]", "value": 105, "unit": "µg/mL"}, {"measurement": "MIC", "setting": "Pseudomonas aeruginosa", "value": 167, "unit": "µg/mL"}]}
{"compound": "Clc1ccc(/N=C/c2cccc(/C=C/c3ccc4ccc(Cl)cc4n3)c2)cc1", "values": [{"measurement": "IC50", "setting": "Candida albicans [1]", "value": 66.2, "unit": "µM"}, {"measurement": "MIC", "setting": "Staphylococcus aureus", "value": 170, "unit": "µg/mL"}, {"measurement": "MIC", "setting": "Bacillus subtilis", "value": 31.6, "unit": "µg/mL"}, {"measurement": "MIC", "setting": "Escherichia coli", "value": 45, "unit": "µg/mL"}, {"measurement": "MIC", "setting": "Candida albicans [2]", "value": 94.2, "unit": "µg/mL"}, {"measurement": "MIC", "setting": "Pseudomonas aeruginosa", "value": 228, "unit": "µg/mL"}]}
{"compound": "Cc1ccc(/N=C/c2cccc(/C=C/c3ccc4ccc(Cl)cc4n3)c2)cc1", "values": [{"measurement": "IC50", "setting": "Candida albicans [1]", "value": 96.2, "unit": "µM"}, {"measurement": "MIC", "setting": "Staphylococcus aureus", "value": 98.5, "unit": "µg/mL"}, {"measurement": "MIC", "setting": "Bacillus subtilis", "value": 17, "unit": "µg/mL"}, {"measurement": "MIC", "setting": "Escherichia coli", "value": 205, "unit": "µg/mL"}, {"measurement": "MIC", "setting": "Candida albicans [2]", "value": 164, "unit": "µg/mL"}, {"measurement": "MIC", "setting": "Pseudomonas aeruginosa", "value": 177, "unit": "µg/mL"}]}
{"compound": "FC(F)(F)c1cccc(/N=C/c2cccc(/C=C/c3ccc4ccc(Cl)cc4n3)c2)c1", "values": [{"measurement": "IC50", "setting": "Candida albicans [1]", "value": 87.2, "unit": "µM"}, {"measurement": "MIC", "setting": "Staphylococcus aureus", "value": 71.3, "unit": "µg/mL"}, {"measurement": "MIC", "setting": "Bacillus subtilis", "value": 33.4, "unit": "µg/mL"}, {"measurement": "MIC", "setting": "Escherichia coli", "value": 102, "unit": "µg/mL"}, {"measurement": "MIC", "setting": "Candida albicans [2]", "value": 191, "unit": "µg/mL"}, {"measurement": "MIC", "setting": "Pseudomonas aeruginosa", "value": 142, "unit": "µg/mL"}]}
{"compound": "Clc1ccc2ccc(/C=C/c3cccc(/C=N/c4ccccc4)c3)nc2c1", "values": [{"measurement": "IC50", "setting": "Candida albicans [1]", "value": 199, "unit": "µM"}, {"measurement": "MIC", "setting": "Staphylococcus aureus", "value": 91.6, "unit": "µg/mL"}, {"measurement": "MIC", "setting": "Bacillus subtilis", "value": 32.4, "unit": "µg/mL"}, {"measurement": "MIC", "setting": "Escherichia coli", "value": 110, "unit": "µg/mL"}, {"measurement": "MIC", "setting": "Candida albicans [2]", "value": 98.8, "unit": "µg/mL"}, {"measurement": "MIC", "setting": "Pseudomonas aeruginosa", "value": 102, "unit": "µg/mL"}]}
{"compound": "Cc1ccccc1/N=C/c1cccc(/C=C/c2ccc3ccc(Cl)cc3n2)c1", "values": [{"measurement": "IC50", "setting": "Candida albicans [1]", "value": 166, "unit": "µM"}, {"measurement": "MIC", "setting": "Staphylococcus aureus", "value": 85.3, "unit": "µg/mL"}, {"measurement": "MIC", "setting": "Bacillus subtilis", "value": 136, "unit": "µg/mL"}, {"measurement": "MIC", "setting": "Escherichia coli", "value": 68.5, "unit": "µg/mL"}, {"measurement": "MIC", "setting": "Candida albicans [2]", "value": 104, "unit": "µg/mL"}, {"measurement": "MIC", "setting": "Pseudomonas aeruginosa", "value": 185, "unit": "µg/mL"}]}
{"compound": "O=[N+]([O-])c1ccc(/N=C/c2cccc(/C=C/c3ccc4ccc(Cl)cc4n3)c2)cc1", "values": [{"measurement": "IC50", "setting": "Candida albicans [1]", "value": 92.1, "unit": "µM"}, {"measurement": "MIC", "setting": "Staphylococcus aureus", "value": 166, "unit": "µg/mL"}, {"measurement": "MIC", "setting": "Bacillus subtilis", "value": 15.7, "unit": "µg/mL"}, {"measurement": "MIC", "setting": "Escherichia coli", "value": 150, "unit": "µg/mL"}, {"measurement": "MIC", "setting": "Candida albicans [2]", "value": 121, "unit": "µg/mL"}, {"measurement": "MIC", "setting": "Pseudomonas aeruginosa", "value": 200, "unit": "µg/mL"}]}
{"compound": "FC(F)(F)c1ccccc1/N=C/c1cccc(/C=C/c2ccc3ccc(Cl)cc3n2)c1", "values": [{"measurement": "IC50", "setting": "Candida albicans [1]", "value": 94.3, "unit": "µM"}, {"measurement": "MIC", "setting": "Staphylococcus aureus", "value": 55.3, "unit": "µg/mL"}, {"measurement": "MIC", "setting": "Bacillus subtilis", "value": 36.2, "unit": "µg/mL"}, {"measurement": "MIC", "setting": "Escherichia coli", "value": 67.5, "unit": "µg/mL"}, {"measurement": "MIC", "setting": "Candida albicans [2]", "value": 282, "unit": "µg/mL"}, {"measurement": "MIC", "setting": "Pseudomonas aeruginosa", "value": 250, "unit": "µg/mL"}]}
{"compound": "FC(F)(F)c1ccc(/N=C/c2cccc(/C=C/c3ccc4ccc(Cl)cc4n3)c2)cc1", "values": [{"measurement": "IC50", "setting": "Candida albicans [1]", "value": 51.2, "unit": "µM"}, {"measurement": "MIC", "setting": "Staphylococcus aureus", "value": 89.7, "unit": "µg/mL"}, {"measurement": "MIC", "setting": "Bacillus subtilis", "value": 37.7, "unit": "µg/mL"}, {"measurement": "MIC", "setting": "Escherichia coli", "value": 84.5, "unit": "µg/mL"}, {"measurement": "MIC", "setting": "Candida albicans [2]", "value": 174, "unit": "µg/mL"}, {"measurement": "MIC", "setting": "Pseudomonas aeruginosa", "value": 91.5, "unit": "µg/mL"}]}
{"compound": "O=C(O)c1cn(C2CC2)c2cc(N3CCNCC3)c(F)cc2c1=O", "note": "[CIPROFLOXACIN]", "values": [{"measurement": "MIC", "setting": "Pseudomonas aeruginosa", "value": 50, "unit": "µg/mL"}]}
{"compound": "OC(Cn1cncn1)(Cn1cncn1)c1ccc(F)cc1F", "note": "[FLUCONAZOLE]", "values": [{"measurement": "MIC", "setting": "Candida albicans [2]", "value": 50, "unit": "µg/mL"}]}
